Assay results gathered from unrelated publications.
Lines come from different studies, so protocols differ.
PAK5: Serine/threonine-protein kinase PAK 5 (PAK5, Homo sapiens, UniProt Q9P286)
ALOX12: Polyunsaturated fatty acid lipoxygenase ALOX12 (ALOX12, Homo sapiens, UniProt P18054)

The inhibition of `C#Cc1n[nH]c2c(-c3cn([C@@H](C)c4ccccn4)c(=O)[nH]c3=O)cc(F)cc12` is reported as 5.1% (PAK5; enzyme activity, inhibitor; 0.1 µM).
The inhibition of `COc1cc(Nc2ncc(F)c(Nc3ccc4c(n3)NC(=O)C(C)(C)O4)n2)cc(OC)c1OC` is reported as 100% (Serine/threonine-protein kinase PLK4 (PLK4, Homo sapiens, UniProt O00444); binding; 10 µM).
`Cc1nn(C)cc1-c1nc2c(N3CCN(Cc4ccc(Cl)cc4)CC3)c(Cl)cnc2[nH]1` gave a remaining binding of 100% (Cyclin-dependent kinase 14 (CDK14, Homo sapiens, UniProt O94921); binding, competition with immobilised ligand; 1 µM).
The inhibition of `Cn1cc(-c2cccc(N3CCc4c(sc5c4CC(C)(C)C5)C3=O)c2CO)cc(Nc2ccncn2)c1=O` is reported as -3% (Serine/threonine-protein kinase PAK 3 (PAK3, Homo sapiens, UniProt O75914); enzyme activity, inhibitor; 1 µM).
The kinact/KI of `CC[C@H](C)[C@@H](C(=O)O[C@@H](CC(C)C)C(=O)N[C@@H](CC(C)C)C(=O)N[C@@H](C)/C=C/C(=O)N1C(=O)C=C(OC)[C@@H]1C)N(C)C` is reported as 7030 M⁻¹ s⁻¹ (Falcipain-3 (FP3, Plasmodium falciparum 3D7, UniProt Q8IIL0); enzyme activity, inhibitor, fluorescence; pH 6).
`CCCCCc1cc(O)c(C/C=C(\C)CCC=C(C)C)c(O)c1` gave a remaining activity of 152% (ALOX12; enzyme activity in cells, inhibitor; PMNL; 10 µM).
For `CCN(CC)CCCC[C@H](NC(=O)[C@H](CC(C)C)NC(=O)[C@H](C)NC(=O)[C@H](Cc1ccccc1)NC(=O)c1ccc(C(C)(C)C)cc1)C(=O)N[C@@H](CO)C(=O)OC`, the ΔTm was 0.49 °C (Bromodomain-containing protein 1, bromodomain (BRD1, Homo sapiens, UniProt O95696); thermal stability, DSF; 25 µM).
For `Cn1cc(-c2cc(F)cc(N3CCn4c(cc5c4CCCC5)C3=O)c2CO)cc(Nc2ccc(N3CCN(C4COC4)CC3)cn2)c1=O`, the inhibition was -1% (Phosphatidylinositol 3-kinase catalytic subunit type 3 (PIK3C3, Homo sapiens, UniProt Q8NEB9); enzyme activity, inhibitor; 0.1 µM).
`C=C(C)[C@@H]1CCC(C)=C[C@H]1c1c(O)cc(CCC)cc1O` has a remaining activity of 110% (ALOX12; enzyme activity in cells, inhibitor; PMNL; 10 µM).
For `COc1ncccc1-c1cnn2ccc(N3CCN(C(=O)OC(C)C)CC3)nc12`, the remaining binding was 98% (Mitogen-activated protein kinase kinase kinase 13 (MAP3K13, Homo sapiens, UniProt O43283); binding, competition with immobilised ligand; 1 µM).
`C#Cc1n[nH]c2c(-c3cn([C@@H](C)c4ccccc4)c(=O)[nH]c3=O)cc(F)cc12` has an inhibition of 4.5% (PAK5; enzyme activity, inhibitor; 0.1 µM).
`Nc1ncc(-c2nc(N3CCOCC3)nc(N3CCOCC3)n2)c(C(F)F)n1` gave a remaining binding of 51% (Serine/threonine-protein kinase RIO2 (RIOK2, Homo sapiens, UniProt Q9BVS4); binding, competition with immobilised ligand; 10 µM).
